Key:
[1] = target: 3-phosphoinositide-dependent protein kinase 1 (PDPK1) (Homo sapiens) (UniProt O15530); test: Inhibition of PDK1 (unknown origin)
[2] = target: T1, Signal transducer and activator of transcription 5A (Homo sapiens, UniProt P42229); test: Inhibition of STAT5 phosphorylation in human HEL cells by Western blot analysis
T1 sequence (P42229 whole entry): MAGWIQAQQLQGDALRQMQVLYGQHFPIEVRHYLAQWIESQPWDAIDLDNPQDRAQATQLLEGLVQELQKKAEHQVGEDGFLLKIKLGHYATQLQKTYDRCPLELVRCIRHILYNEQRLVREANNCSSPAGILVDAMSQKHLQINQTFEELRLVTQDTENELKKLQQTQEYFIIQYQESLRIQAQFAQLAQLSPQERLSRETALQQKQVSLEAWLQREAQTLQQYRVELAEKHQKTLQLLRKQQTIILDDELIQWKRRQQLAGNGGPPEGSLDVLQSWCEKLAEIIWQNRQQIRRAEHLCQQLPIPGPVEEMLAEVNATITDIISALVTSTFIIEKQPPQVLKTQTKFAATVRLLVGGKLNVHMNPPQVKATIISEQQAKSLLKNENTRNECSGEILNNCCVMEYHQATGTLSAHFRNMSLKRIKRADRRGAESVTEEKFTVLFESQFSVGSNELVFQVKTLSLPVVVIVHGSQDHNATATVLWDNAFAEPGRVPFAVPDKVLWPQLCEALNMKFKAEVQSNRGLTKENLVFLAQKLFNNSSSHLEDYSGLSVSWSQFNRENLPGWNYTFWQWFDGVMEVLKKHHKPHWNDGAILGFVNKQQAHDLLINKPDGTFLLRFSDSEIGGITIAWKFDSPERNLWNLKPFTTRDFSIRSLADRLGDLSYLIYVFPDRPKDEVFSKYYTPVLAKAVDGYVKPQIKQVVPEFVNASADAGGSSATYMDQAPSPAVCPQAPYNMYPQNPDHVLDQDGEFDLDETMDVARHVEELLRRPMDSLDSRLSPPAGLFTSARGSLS
In short: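 HEL cells were starved overnight in RPMI with 1% FCS, then exposed to compound for 2 h at 37 °C. Cells were lysed in RIPA buffer (50 mM HEPES pH 7.4, 150 mM NaCl, 1% Triton X-100, deoxycholate, 0.1% SDS) with protease and phosphatase inhibitors. Protein was quantified by Bradford assay and blots were developed by chemiluminescence. Membranes were stripped and reprobed for total STAT5.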

[3] = target: Signal transducer and activator of transcription 3 (Homo sapiens, UniProt P40763); test: Inhibition of STAT3 phosphorylation in human HEL cells by Western blot analysis
Signal transducer and activator of transcription 3, sequence (P40763 whole entry): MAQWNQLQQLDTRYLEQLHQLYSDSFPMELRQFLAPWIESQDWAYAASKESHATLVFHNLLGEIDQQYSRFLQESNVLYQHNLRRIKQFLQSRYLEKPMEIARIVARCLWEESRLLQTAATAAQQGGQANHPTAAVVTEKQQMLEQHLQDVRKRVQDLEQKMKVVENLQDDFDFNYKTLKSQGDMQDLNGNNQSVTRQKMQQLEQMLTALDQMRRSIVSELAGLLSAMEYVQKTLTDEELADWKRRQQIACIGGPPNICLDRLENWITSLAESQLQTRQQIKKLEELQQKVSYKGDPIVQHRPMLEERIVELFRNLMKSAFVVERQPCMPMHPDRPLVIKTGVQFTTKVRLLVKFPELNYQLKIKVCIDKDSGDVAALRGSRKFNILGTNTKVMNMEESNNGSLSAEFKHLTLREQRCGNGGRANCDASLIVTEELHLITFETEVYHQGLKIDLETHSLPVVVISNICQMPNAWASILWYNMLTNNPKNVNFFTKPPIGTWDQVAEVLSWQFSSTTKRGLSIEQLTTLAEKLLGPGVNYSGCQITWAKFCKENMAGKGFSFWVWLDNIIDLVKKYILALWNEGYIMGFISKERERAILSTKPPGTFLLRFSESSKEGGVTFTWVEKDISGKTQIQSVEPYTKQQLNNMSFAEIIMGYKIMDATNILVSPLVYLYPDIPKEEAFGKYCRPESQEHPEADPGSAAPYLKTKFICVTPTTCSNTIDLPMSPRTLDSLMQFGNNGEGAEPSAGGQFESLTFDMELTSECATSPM

IC50 [1]: > 1 µM
IC50 [2]: 0.4 µM
IC50 [3]: 2.5 µM
Structure (SMILES): N#CCNC(=O)c1ccc(-c2ccnc(Nc3ccc(N4CCOCC4)cc3)n2)cc1 [N-(cyanomethyl)-4-(2-(4-morpholinophenylamino)pyrimidin-4-yl)benzamide]

Reference: BindingDB's records for PubMed 19295546 (Mayo Clinic)
